Assay results: ChEMBL document CHEMBL1152508, “Interaction of drug based binuclear mixed-ligand complexes with DNA” (2009)

What was measured:
Format in all cases: functional
Staphylococcus aureus = test: Antibacterial activity against Staphylococcus aureus after 24 hrs by twofold serial dilution method
In short: (§1)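 Bacteria activated by inoculation into luria broth for 24 h at 30 °C. Compounds dissolved in DMSO, then diluted in luria broth as twofold serial concentrations. Test cultures incubated 24 h at 37 °C. MIC taken as the lowest concentration giving complete inhibition of growth.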

Bacillus subtilis = test: Antibacterial activity against Bacillus subtilis after 24 hrs by twofold serial dilution method; in short: as §1
Serratia marcescens = test: Antibacterial activity against Serratia marcescens after 24 hrs by twofold serial dilution method; in short: as §1
Pseudomonas aeruginosa = test: Antibacterial activity against Pseudomonas aeruginosa after 24 hrs by twofold serial dilution method; in short: as §1
Escherichia coli = test: Antibacterial activity against Escherichia coli after 24 hrs by twofold serial dilution method; in short: as §1

SMILES | Activity (Staphylococcus aureus) [µM] | Activity (Bacillus subtilis) [µM] | Activity (Serratia marcescens) [µM] | Activity (Pseudomonas aeruginosa) [µM] | Activity (Escherichia coli) [µM]
C/C(=N/c1ccccc1/N=C(\C)c1ccccc1)c1ccccc1 | 1760 | 1600 | 1760 | 1920 | 2080
CCN1CCN(c2cc3c(cc2F)c(=O)c(C(=O)O)cn3C2CC2)CC1 [ENROFLOXACIN] | 1.95 | 3.9 | 1.67 | 1.39 | 1.39
NCCN [ETHYLENEDIAMINE] | 8319 | 9151 | 9983 | 10815 | 10815
CCn1cc(C(=O)O)c(=O)c2cc(F)c(N3CCN(C)CC3)cc21 [PEFLOXACIN] | 2.1 | 2.4 | 5.1 | 5.7 | 2.7
COc1ccc(/C=N/CC/N=C/c2ccc(OC)cc2)cc1 | 1687 | 1518 | 1687 | 1855 | 2193
CCn1cc(C(=O)O)c(=O)c2cc(F)c(N3CCNCC3)cc21 [NORFLOXACIN] | 2.5 | 2.51 | 4.07 | 3.76 | 2.82
C[C@@H]1CN(c2c(F)c(N)c3c(=O)c(C(=O)O)cn(C4CC4)c3c2F)C[C@H](C)N1 [SPARFLOXACIN] | 1.27 | 2.04 | 1.53 | 1.53 | 1.27
C[C@H]1COc2c(N3CCN(C)CC3)c(F)cc3c(=O)c(C(=O)O)cn1c23.C[C@H]1COc2c(N3CCN(C)CC3)c(F)cc3c(=O)c(C(=O)O)cn1c23.O [LEVOFLOXACIN] | 1.66 | 2.21 | 1.67 | 1.66 | 0.97
O=C(O)c1cn(C2CC2)c2cc(N3CCNCC3)c(F)cc2c1=O [CIPROFLOXACIN] | 1.63 | 1.09 | 1.63 | 1.36 | 1.36
Nc1cccc2cccc(N)c12 | 3160 | 3476 | 4108 | 3792 | 4108
Nc1ccccc1N | 5086 | 5548 | 6010 | 6010 | 6473
CC1COc2c(N3CCN(C)CC3)c(F)cc3c(=O)c(C(=O)O)cn1c23 (stereo not given) [OFLOXACIN] | 1.94 | 1.38 | 1.66 | 2.21 | 1.38
COc1ccc(/N=C(C)\C(C)=N\c2ccc(OC)cc2)cc1 | 1855 | 1518 | 2024 | 2193 | 2361
COc1c(N2CCNC(C)C2)c(F)cc2c(=O)c(C(=O)O)cn(C3CC3)c12 (stereo not given) [GATIFLOXACIN] | 5.06 | 4 | 2.93 | 1.01 | 2.93
